In ChEMBL document CHEMBL1137816, “New polyhydroxylated pyrrolidine, piperidine, and pyrrolizidine alkaloids from Scilla sibirica” (J Nat Prod, 2002):
The source made the active and inactive calls. The calls are words filed in the database; no cut-off is given here.

Molecular target: T1, Beta-galactosidase (Bos taurus, UniProt Q58D55)
T1 sequence (Q58D55 whole entry): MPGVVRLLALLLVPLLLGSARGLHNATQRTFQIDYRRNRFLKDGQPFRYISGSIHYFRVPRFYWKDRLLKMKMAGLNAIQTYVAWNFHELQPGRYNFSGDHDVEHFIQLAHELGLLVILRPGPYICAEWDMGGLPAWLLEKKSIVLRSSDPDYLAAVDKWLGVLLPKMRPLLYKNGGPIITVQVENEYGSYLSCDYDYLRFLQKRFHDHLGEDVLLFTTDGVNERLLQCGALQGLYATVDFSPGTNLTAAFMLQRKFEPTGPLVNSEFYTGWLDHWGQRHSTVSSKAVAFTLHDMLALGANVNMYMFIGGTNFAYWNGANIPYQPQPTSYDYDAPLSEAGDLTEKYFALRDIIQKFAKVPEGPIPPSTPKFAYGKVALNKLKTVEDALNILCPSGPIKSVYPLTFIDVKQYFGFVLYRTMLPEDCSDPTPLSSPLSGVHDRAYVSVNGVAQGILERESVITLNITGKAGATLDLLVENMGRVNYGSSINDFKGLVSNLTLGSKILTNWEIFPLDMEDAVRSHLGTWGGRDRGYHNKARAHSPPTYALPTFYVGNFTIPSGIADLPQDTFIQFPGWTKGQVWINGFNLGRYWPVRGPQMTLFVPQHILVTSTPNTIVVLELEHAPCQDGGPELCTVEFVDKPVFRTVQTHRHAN
Assay: Inhibition of bovine liver beta-galactosidase assessed as p-nitrophenol release after 30 mins by spectrophotometry
Outline: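 Bovine liver enzyme at pH 6.8 with the appropriate p-nitrophenyl glycoside. Incubated with inhibitor 30 min at 37 °C, quenched with 400 mM Na2CO3, and released p-nitrophenol read at 400 nm.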

Row | IC50 [µM] | SMILES
1 | 88 | OCC[C@H]1N[C@H](CO)[C@@H](O)[C@@H]1O
2 | 4.4 | OCC(O)[C@H]1N[C@H](CO)[C@@H](O)[C@@H]1O (single isomer, unassigned)
3 | 3.4 | CC(O)[C@H]1N[C@H](CO)[C@@H](O)[C@@H]1O (single isomer, unassigned)

Molecular target: not listed separately
Assay: Inhibition of rice alpha-glucosidase assessed as D-glucose release after 10 mins by Glucose B-test
Parameters: species or system Oryza sativa
Outline: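 Rice enzyme with maltose as substrate at the enzyme's optimum pH. Incubation with inhibitor ran 10 min at 37 °C. Released D-glucose determined colorimetrically with a glucose test kit.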

Row | IC50 [µM] | SMILES
4 | 95 | OCC(O)[C@H]1N[C@H](CO)[C@@H](O)[C@@H]1O (single isomer, unassigned)
5 | 9.2 | CC(O)[C@H]1N[C@H](CO)[C@@H](O)[C@@H]1O (single isomer, unassigned)

Row | SMILES | IC50 [µM]
6 | OC[C@H]1NC[C@H](O)[C@@H](O)[C@@H]1O [DUVOGLUSTAT] | 0.05

Molecular target: T2, Tissue alpha-L-fucosidase (Bos taurus) (UniProt Q2KIM0)
T2 sequence (whole entry): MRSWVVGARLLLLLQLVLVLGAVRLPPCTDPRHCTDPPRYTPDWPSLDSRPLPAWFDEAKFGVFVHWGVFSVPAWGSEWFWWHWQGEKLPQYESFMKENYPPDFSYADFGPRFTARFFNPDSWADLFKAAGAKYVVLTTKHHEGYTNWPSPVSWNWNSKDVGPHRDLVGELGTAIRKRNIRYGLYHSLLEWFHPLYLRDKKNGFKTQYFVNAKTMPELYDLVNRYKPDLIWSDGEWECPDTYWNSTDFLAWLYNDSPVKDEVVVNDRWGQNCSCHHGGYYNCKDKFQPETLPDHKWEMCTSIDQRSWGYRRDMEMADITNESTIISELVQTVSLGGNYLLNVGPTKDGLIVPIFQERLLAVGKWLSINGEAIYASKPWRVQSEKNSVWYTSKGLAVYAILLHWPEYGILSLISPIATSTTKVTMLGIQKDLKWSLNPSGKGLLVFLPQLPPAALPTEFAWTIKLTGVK
Assay: Inhibition of bovine epididymis alpha-L-fucosidase assessed as p-nitrophenol release at 1000 uM after 30 mins by spectrophotometry
Outline: (§1)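 p-Nitrophenyl glycoside substrates: Penicillium decumbens α-L-rhamnosidase at pH 4.5, bovine epididymis α-L-fucosidase at pH 5.5, bovine liver β-galactosidase at pH 6.8. β-Mannosidase came from rat epididymal fluid purified from epididymis, with p-nitrophenyl-β-D-mannoside at pH 5.2. Enzyme, substrate and inhibitor were incubated 30 min at 37 °C. The reaction was stopped with 400 mM Na2CO3, and p-nitrophenol was read at 400 nm.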

Row | SMILES | inhibition [%] | Activity
7 | OC[C@H]1NC[C@@H](O)[C@H](O)[C@@H]1O | < 50 | 
8 | C[C@@H]1CC[C@@H]2[C@H](O)[C@H](O)[C@@H](CO)N12 (relative stereo) |  | inactive
9 | OC[C@H]1NC[C@H](O)[C@@H](O)[C@@H]1O [DUVOGLUSTAT] | < 50 | 

Further lines, with some results ahead:

Row | inhibition [%] | SMILES | Activity
10 | < 50 | OCC(O)[C@H]1N[C@H](CO)[C@@H](O)[C@@H]1O (single isomer, unassigned) | 
11 | < 50 | CC(O)[C@H]1N[C@H](CO)[C@@H](O)[C@@H]1O (single isomer, unassigned) | 

Molecular target: T3, Beta-galactosidase (Bos taurus) (UniProt Q58D55)
T3 sequence (whole entry): T1 sequence (Q58D55 whole entry)
Assay: Inhibition of bovine liver beta-galactosidase assessed as p-nitrophenol release at 1000 uM after 30 mins by spectrophotometry
Outline: as §1

Row | SMILES | Activity | inhibition [%]
12 | C[C@@H]1CC[C@@H]2[C@H](O)[C@H](O)[C@@H](CO)N12 (relative stereo) | inactive | 
13 | OC[C@H]1NC[C@H](O)[C@@H](O)[C@@H]1O [DUVOGLUSTAT] |  | < 50

Molecular target: Lysosomal alpha-glucosidase (Rattus norvegicus) (UniProt Q6P7A9)
Assay: Inhibition of rat intestinal maltase assessed as D-glucose release at 1000 uM after 30 mins by Glucose B-test
Outline: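 Brush border membranes from rat small intestine served as the enzyme source, with maltose substrate at pH 5.8. Incubation with inhibitor was 30 min at 37 °C. Released D-glucose was measured colorimetrically by Glucose B-test.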

Sequence of Lysosomal alpha-glucosidase (Rattus norvegicus) (Q6P7A9 whole entry): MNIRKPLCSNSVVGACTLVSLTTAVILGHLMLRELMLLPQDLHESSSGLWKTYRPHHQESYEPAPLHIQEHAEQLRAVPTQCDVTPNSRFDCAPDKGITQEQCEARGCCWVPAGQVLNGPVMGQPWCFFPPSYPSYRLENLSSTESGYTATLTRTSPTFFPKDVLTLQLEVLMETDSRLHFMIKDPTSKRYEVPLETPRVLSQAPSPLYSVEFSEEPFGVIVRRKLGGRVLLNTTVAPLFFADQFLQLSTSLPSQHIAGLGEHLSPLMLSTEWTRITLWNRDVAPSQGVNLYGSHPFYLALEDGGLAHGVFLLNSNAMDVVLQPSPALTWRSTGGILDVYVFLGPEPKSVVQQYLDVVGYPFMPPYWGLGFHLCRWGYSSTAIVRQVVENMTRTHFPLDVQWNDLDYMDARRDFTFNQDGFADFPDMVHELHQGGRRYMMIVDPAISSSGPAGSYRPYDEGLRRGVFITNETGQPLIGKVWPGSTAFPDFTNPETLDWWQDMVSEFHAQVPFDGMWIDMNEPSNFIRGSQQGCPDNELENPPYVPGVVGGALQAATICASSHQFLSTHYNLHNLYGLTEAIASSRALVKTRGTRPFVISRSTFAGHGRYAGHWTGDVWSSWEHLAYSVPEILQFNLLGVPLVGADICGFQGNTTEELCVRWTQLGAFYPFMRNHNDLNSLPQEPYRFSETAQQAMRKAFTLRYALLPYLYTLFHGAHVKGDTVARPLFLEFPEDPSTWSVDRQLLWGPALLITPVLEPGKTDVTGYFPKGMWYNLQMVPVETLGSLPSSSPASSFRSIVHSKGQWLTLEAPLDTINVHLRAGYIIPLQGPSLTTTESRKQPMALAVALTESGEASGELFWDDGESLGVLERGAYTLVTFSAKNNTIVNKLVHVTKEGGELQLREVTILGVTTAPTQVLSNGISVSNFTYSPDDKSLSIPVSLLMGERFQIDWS

Row | inhibition [%] | SMILES | Activity
14 | < 50 | OC[C@H]1NC[C@@H](O)[C@H](O)[C@@H]1O | 
15 | < 50 | OCC[C@H]1N[C@H](CO)[C@@H](O)[C@@H]1O | 
16 |  | C[C@@H]1CC[C@@H]2[C@H](O)[C@H](O)[C@@H](CO)N12 (relative stereo) | inactive

Molecular target: T4, Beta-mannosidase (Rattus norvegicus, UniProt Q4FZV0)
T4 sequence (Q4FZV0 whole entry): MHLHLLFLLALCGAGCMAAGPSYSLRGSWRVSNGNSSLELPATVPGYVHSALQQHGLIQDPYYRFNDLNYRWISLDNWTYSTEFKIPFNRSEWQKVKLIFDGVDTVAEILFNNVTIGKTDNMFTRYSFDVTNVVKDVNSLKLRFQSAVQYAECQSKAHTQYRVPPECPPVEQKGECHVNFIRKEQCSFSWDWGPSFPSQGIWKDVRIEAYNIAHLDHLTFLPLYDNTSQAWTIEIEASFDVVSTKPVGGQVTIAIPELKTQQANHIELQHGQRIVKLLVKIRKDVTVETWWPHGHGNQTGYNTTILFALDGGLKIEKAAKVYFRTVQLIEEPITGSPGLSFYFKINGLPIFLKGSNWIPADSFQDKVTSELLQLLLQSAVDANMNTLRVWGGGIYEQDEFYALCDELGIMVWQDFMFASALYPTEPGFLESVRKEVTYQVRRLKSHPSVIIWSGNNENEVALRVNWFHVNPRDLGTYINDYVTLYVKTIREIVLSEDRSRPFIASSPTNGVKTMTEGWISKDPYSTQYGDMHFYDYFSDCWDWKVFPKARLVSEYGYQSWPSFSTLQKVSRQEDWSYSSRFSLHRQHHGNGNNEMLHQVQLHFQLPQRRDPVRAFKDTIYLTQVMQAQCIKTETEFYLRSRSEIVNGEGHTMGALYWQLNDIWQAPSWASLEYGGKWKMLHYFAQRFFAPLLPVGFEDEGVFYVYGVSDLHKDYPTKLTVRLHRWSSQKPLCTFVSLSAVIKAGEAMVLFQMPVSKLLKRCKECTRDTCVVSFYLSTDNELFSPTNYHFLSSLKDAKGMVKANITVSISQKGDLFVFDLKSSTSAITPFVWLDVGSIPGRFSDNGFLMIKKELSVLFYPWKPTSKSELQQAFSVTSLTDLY
Assay: Inhibition of rat epididymis beta-mannosidase assessed as p-nitrophenol release after 30 mins by spectrophotometry
Outline: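 Source was rat epididymal fluid purified from epididymis. Assayed at pH 5.2 with p-nitrophenyl-β-D-mannoside, incubated with inhibitor 30 min at 37 °C. Stopped with 400 mM Na2CO3; p-nitrophenol read at 400 nm.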

Row | IC50 [µM] | SMILES
17 | 320 | OCC[C@H]1N[C@H](CO)[C@@H](O)[C@@H]1O
18 | 53 | OCC(O)[C@H]1N[C@H](CO)[C@@H](O)[C@@H]1O (single isomer, unassigned)
19 | 35 | CC(O)[C@H]1N[C@H](CO)[C@@H](O)[C@@H]1O (single isomer, unassigned)

Molecular target: Oligo-1,6-glucosidase IMA1 (Saccharomyces cerevisiae S288c) (UniProt P53051)
Assay: Inhibition of yeast alpha-glucosidase assessed as D-glucose release at 1000 uM after 30 mins by Glucose B-test

Sequence of Oligo-1,6-glucosidase IMA1 (Saccharomyces cerevisiae S288c) (P53051 whole entry): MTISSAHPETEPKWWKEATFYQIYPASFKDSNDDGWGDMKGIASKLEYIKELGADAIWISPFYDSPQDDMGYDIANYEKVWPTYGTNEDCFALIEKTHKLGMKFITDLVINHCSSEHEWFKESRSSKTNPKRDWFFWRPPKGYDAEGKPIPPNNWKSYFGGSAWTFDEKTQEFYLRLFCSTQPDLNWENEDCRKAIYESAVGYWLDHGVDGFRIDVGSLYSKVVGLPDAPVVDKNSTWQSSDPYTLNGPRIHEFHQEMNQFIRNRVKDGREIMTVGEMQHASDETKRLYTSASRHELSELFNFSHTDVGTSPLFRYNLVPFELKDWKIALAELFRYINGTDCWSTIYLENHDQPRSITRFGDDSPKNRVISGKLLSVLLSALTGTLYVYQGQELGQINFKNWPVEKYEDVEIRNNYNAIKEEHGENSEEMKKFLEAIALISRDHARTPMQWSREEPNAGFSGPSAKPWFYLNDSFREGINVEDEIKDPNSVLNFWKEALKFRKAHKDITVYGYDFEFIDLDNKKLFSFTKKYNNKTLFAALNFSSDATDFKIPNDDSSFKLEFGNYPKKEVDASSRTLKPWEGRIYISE

Row | SMILES | Activity
20 | C[C@@H]1CC[C@@H]2[C@H](O)[C@H](O)[C@@H](CO)N12 (relative stereo) | inactive

Molecular target: not listed separately
Assay: Inhibition of Penicillium decumbens alpha-L-rhamnosidase assessed as p-nitrophenol release after 30 mins by spectrophotometry
Outline: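 Penicillium decumbens enzyme assayed at pH 4.5 with the appropriate p-nitrophenyl glycoside. Substrate, diluted enzyme and inhibitor were incubated 30 min at 37 °C, then stopped with 400 mM Na2CO3. Released p-nitrophenol was read at 400 nm.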

Row | IC50 [µM] | SMILES
21 | 1.8 | OC[C@H]1NC[C@@H](O)[C@H](O)[C@@H]1O
22 | 94 | OCC[C@H]1N[C@H](CO)[C@@H](O)[C@@H]1O

Row | SMILES | IC50 [µM]
23 | OC[C@H]1NC[C@H](O)[C@@H](O)[C@@H]1O [DUVOGLUSTAT] | 850

Molecular target: Lysosomal alpha-glucosidase (Rattus norvegicus) (UniProt Q6P7A9)
Assay: Inhibition of rat liver lysosome alpha-glucosidase assessed as D-glucose release at 1000 uM after 30 mins by Glucose B-test

Row | SMILES | Activity
24 | C[C@@H]1CC[C@@H]2[C@H](O)[C@H](O)[C@@H](CO)N12 (relative stereo) | inactive

System: Oryza sativa
Assay: Inhibition of rice alpha-glucosidase assessed as D-glucose release at 1000 uM after 10 mins by Glucose B-test
Outline: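 Rice α-glucosidase was assayed with maltose as substrate at the enzyme's optimum pH. Incubation with inhibitor was 10 min at 37 °C. Released D-glucose was determined colorimetrically by Glucose B-test.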

Row | inhibition [%] | SMILES | Activity
25 | < 50 | OC[C@H]1NC[C@@H](O)[C@H](O)[C@@H]1O | 
26 | < 50 | OCC[C@H]1N[C@H](CO)[C@@H](O)[C@@H]1O | 
27 |  | C[C@@H]1CC[C@@H]2[C@H](O)[C@H](O)[C@@H](CO)N12 (relative stereo) | inactive

Molecular target: T5, Beta-mannosidase (Rattus norvegicus) (UniProt Q4FZV0)
T5 sequence (whole entry): T4 sequence (Q4FZV0 whole entry)
Assay: Inhibition of rat epididymis beta-mannosidase assessed as p-nitrophenol release at 1000 uM after 30 mins by spectrophotometry
Outline: as §1

Row | SMILES | inhibition [%]
28 | OC[C@H]1NC[C@@H](O)[C@H](O)[C@@H]1O | < 50
29 | OC[C@H]1NC[C@H](O)[C@@H](O)[C@@H]1O [DUVOGLUSTAT] | < 50

Molecular target: Lysosomal alpha-glucosidase (Rattus norvegicus) (UniProt Q6P7A9)
Assay: Inhibition of rat liver lysosome alpha-glucosidase assessed as p-nitrophenol release at 1000 uM after 30 mins measured spectrometrically at 400 nm

Row | SMILES | inhibition [%]
30 | OC[C@H]1NC[C@@H](O)[C@H](O)[C@@H]1O | < 50
31 | OCC[C@H]1N[C@H](CO)[C@@H](O)[C@@H]1O | < 50

Next, values leading:

Row | inhibition [%] | SMILES
32 | < 50 | OCC(O)[C@H]1N[C@H](CO)[C@@H](O)[C@@H]1O (single isomer, unassigned)
33 | < 50 | CC(O)[C@H]1N[C@H](CO)[C@@H](O)[C@@H]1O (single isomer, unassigned)

Molecular target: Alpha-glucosidase MAL12 (Saccharomyces cerevisiae S288c, UniProt P53341)
Assay: Inhibition of yeast alpha-glucosidase assessed as p-nitrophenol release after 30 mins measured at 400 nm

Sequence of Alpha-glucosidase MAL12 (P53341 whole entry): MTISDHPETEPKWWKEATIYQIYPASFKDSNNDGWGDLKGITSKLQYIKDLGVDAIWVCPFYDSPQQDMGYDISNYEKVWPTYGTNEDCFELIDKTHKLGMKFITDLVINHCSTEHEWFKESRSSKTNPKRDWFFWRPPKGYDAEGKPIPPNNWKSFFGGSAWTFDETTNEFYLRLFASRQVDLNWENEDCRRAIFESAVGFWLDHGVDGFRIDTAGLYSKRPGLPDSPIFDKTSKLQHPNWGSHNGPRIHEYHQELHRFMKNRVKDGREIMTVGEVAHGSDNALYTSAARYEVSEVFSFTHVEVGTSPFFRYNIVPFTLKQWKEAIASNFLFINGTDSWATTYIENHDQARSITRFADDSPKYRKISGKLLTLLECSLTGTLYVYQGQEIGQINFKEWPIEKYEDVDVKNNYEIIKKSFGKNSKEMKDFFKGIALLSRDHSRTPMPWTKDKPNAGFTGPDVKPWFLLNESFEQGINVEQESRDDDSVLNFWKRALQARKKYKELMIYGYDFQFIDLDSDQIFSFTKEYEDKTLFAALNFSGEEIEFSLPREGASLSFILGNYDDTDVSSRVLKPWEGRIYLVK

Row | IC50 [µM] | SMILES
34 | 250 | OCC[C@H]1N[C@H](CO)[C@@H](O)[C@@H]1O
35 | 220 | OCC(O)[C@H]1N[C@H](CO)[C@@H](O)[C@@H]1O (single isomer, unassigned)
36 | 85 | CC(O)[C@H]1N[C@H](CO)[C@@H](O)[C@@H]1O (single isomer, unassigned)

Molecular target: Oligo-1,6-glucosidase IMA1 (Saccharomyces cerevisiae S288c) (UniProt P53051)
Assay: Inhibition of yeast alpha-glucosidase assessed as p-nitrophenol release at 1000 uM after 30 mins measured spectrometrically at 400 nm

Row | inhibition [%] | SMILES
37 | < 50 | OC[C@H]1NC[C@@H](O)[C@H](O)[C@@H]1O

Molecular target: Beta-glucosidase A (Caldicellulosiruptor saccharolyticus, UniProt P10482)
Assay: Inhibition of Caldocellum saccharolyticum beta-glucosidase assessed as p-nitrophenol release after 30 mins measured spectrometrically at 400 nm

Sequence of Beta-glucosidase A (P10482 whole entry): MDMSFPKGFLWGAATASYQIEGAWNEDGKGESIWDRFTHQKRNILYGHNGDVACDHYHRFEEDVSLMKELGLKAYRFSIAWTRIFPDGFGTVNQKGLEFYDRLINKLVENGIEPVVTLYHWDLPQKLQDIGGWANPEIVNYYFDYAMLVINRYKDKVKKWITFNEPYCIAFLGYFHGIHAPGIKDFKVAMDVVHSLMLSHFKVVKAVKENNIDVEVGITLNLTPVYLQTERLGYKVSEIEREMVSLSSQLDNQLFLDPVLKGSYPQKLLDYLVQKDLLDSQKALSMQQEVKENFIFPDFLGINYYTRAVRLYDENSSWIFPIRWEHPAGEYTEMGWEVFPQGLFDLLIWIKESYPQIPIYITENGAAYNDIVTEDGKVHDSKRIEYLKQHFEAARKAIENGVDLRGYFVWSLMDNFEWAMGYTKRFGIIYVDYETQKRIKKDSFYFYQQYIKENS

Row | IC50 [µM] | SMILES
38 | 350 | OCC[C@H]1N[C@H](CO)[C@@H](O)[C@@H]1O
39 | 3.2 | OCC(O)[C@H]1N[C@H](CO)[C@@H](O)[C@@H]1O (single isomer, unassigned)
40 | 6.7 | CC(O)[C@H]1N[C@H](CO)[C@@H](O)[C@@H]1O (single isomer, unassigned)

System: Penicillium decumbens
Assay: Inhibition of Penicillium decumbens alpha-L-rhamnosidase assessed as p-nitrophenol release at 1000 uM by spectrophotometry
Outline: as §1

Row | inhibition [%] | SMILES | Activity
41 |  | C[C@@H]1CC[C@@H]2[C@H](O)[C@H](O)[C@@H](CO)N12 (relative stereo) | inactive
42 | < 50 | OCC(O)[C@H]1N[C@H](CO)[C@@H](O)[C@@H]1O (single isomer, unassigned) | 
43 | < 50 | CC(O)[C@H]1N[C@H](CO)[C@@H](O)[C@@H]1O (single isomer, unassigned) | 
